From ChEMBL document CHEMBL5696442, “Discovery of type II inhibitors of TGFβ-activated kinase 1 (TAK1) and mitogen-activated protein kinase kinase kinase kinase 2 (MAP4K2)” (J Med Chem, 2015) come the findings set out here.

As usually defined, the inhibition is the relative decrease from the control value, in per cent. One may read the residual activity as what remains of the control signal, in per cent. High values mean a small loss of activity, low ones a large loss of activity.

Experiment [1] addresses Serine/threonine-protein kinase WNK3 (Homo sapiens) (UniProt Q9BYP7). The experiment is described as follows: Inhibition of Wnk3 ACT labeling site in human Huh-7 cell lysate at 1 uM by KiNativ Profiling analysis relative to control. The class given is subcellular.
Experiment [2] addresses Cyclin-dependent kinase 17 (Homo sapiens) (UniProt Q00537). Briefly: Inhibition of PCTAIRE2 Lys1 labeling site in human Huh-7 cells at 1 uM by KiNativ Profiling analysis relative to control. The class given is cell-based.
For experiment [3], the target named is T1, Serine/threonine-protein kinase ULK3 (Homo sapiens) (UniProt Q6PHR2).
T1 sequence (whole entry): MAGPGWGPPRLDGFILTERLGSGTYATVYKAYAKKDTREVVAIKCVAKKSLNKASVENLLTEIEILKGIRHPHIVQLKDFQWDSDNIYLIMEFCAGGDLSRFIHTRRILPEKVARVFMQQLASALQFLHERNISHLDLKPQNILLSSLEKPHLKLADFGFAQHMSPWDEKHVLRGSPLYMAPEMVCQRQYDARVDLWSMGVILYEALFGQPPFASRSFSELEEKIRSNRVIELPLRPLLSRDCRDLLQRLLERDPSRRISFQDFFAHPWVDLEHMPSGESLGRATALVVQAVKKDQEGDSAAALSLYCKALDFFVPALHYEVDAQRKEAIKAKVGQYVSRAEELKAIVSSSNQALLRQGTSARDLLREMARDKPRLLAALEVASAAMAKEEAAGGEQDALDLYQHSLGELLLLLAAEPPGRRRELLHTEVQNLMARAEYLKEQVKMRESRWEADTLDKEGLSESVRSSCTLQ
Briefly: Inhibition of ULK3 (unknown origin) at 1 uM by Ambit Kinomescan binding assay relative to control.

Experiment [4] concerns the target T2, Receptor-interacting serine/threonine-protein kinase 4 (Homo sapiens) (UniProt P57078).
T2 sequence (whole entry): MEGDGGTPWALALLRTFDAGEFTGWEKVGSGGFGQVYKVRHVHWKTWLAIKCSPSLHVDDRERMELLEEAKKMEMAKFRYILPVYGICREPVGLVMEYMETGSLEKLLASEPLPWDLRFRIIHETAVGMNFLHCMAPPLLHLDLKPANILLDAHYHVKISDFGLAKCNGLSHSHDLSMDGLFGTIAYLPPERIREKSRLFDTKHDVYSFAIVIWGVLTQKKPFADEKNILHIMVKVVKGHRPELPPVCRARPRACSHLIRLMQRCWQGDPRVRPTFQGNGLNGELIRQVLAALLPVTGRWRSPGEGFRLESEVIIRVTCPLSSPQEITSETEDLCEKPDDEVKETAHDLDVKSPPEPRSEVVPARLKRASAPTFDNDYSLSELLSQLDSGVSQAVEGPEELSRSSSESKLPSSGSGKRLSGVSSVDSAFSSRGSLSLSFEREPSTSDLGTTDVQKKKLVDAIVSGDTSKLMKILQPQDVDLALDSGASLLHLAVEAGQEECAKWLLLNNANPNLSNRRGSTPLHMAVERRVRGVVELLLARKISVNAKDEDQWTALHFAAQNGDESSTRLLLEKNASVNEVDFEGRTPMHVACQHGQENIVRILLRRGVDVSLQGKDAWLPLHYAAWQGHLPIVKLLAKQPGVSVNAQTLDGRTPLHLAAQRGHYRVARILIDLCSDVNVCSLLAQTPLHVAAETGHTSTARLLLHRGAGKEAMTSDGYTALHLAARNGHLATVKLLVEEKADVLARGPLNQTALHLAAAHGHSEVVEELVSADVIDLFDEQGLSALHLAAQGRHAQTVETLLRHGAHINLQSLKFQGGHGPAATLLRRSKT
Briefly: Inhibition of ANKRD3 Lys1 labeling site in human A-375 cells at 0.5 uM by KiNativ Profiling analysis relative to control. The class given is cell-based.

Experiment [5] has as its target Mitogen-activated protein kinase 14 (Homo sapiens, UniProt Q16539). Briefly: Inhibition of p38 alpha in human A-375 cells at 0.05 uM by KiNativ Profiling analysis relative to control. It counts as cell-based.
Experiment [6] has as its target Ribosomal protein S6 kinase alpha-1 (Homo sapiens) (UniProt Q15418). The experiment is described as follows: Inhibition of RSK1 domain2 Lys2 labeling site in human A-375 cells at 0.05 uM by KiNativ Profiling analysis relative to control. It counts as cell-based.
Experiment [7] deals with LIM domain kinase 1 (Homo sapiens) (UniProt P53667). Briefly: Inhibition of LIMK1 (unknown origin) at 1 uM by Ambit Kinomescan binding assay relative to control; values are per cent of control.
Experiment [8] has as its target Cyclin-dependent kinase 5 (Homo sapiens) (UniProt Q00535). Briefly: Inhibition of CDK5 (unknown origin) at 10 uM by Ambit Kinomescan binding assay relative to control.
Experiment [9] concerns Epidermal growth factor receptor (Homo sapiens), P00533 [UNDEFINED MUTATION]. Briefly: Inhibition of EGFR L747-T751del mutant (unknown origin) at 10 uM by Ambit Kinomescan binding assay relative to control.
Chain of Epidermal growth factor receptor (Homo sapiens), P00533 [UNDEFINED MUTATION] (P00533 whole entry, looked up, stated change not applied): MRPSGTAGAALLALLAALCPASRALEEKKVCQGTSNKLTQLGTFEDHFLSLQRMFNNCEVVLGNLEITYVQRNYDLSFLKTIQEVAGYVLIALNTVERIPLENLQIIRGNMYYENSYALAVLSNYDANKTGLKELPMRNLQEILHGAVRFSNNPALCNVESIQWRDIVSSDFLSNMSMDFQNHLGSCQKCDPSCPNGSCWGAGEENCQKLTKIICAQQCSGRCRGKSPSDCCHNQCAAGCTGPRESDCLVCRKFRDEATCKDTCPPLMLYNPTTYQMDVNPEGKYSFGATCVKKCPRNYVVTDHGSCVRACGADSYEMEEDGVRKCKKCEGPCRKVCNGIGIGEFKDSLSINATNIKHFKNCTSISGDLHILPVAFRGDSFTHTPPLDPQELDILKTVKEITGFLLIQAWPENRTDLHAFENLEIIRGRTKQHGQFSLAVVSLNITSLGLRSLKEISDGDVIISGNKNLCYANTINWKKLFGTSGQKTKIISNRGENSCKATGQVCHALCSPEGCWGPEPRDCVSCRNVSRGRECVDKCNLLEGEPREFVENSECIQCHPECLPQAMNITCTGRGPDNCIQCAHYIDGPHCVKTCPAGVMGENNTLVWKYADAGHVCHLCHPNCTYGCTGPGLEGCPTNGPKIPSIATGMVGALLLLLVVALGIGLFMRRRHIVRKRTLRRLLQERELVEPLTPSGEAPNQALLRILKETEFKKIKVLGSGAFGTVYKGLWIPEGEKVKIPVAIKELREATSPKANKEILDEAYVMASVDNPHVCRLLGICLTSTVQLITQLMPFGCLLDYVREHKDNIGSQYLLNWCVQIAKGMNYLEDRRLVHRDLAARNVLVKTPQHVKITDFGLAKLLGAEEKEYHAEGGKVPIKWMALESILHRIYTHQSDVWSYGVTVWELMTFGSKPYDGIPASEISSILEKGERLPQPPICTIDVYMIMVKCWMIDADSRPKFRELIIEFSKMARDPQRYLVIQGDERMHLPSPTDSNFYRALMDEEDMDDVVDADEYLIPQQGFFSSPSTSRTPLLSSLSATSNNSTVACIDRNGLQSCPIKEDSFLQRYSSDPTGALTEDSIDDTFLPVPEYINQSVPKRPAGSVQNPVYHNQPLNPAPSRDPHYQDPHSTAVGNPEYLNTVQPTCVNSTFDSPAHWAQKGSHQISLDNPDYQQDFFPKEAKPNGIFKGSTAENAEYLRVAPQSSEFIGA
For experiment [10], the target named is Tyrosine-protein kinase receptor UFO (Homo sapiens) (UniProt P30530). Briefly: Inhibition of AXL ACT labeling site in human A-375 cells at 0.5 uM by KiNativ Profiling analysis relative to control. It counts as cell-based. A digest of the protocol:
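Live A375 melanoma cells were treated with compound at 5 or 0.5 μM, then lysed. Lysates were labeled with a lysine-reactive ATP or ADP-biotin probe. Read-out was the compound's protection of kinase labeling sites from probe labeling (KiNativ).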

The target in experiment [11] is Tyrosine-protein kinase Fer (Homo sapiens, UniProt P16591). The experiment is described as follows: Inhibition of FER K1 labeling site in human Huh-7 cells at 1 uM by KiNativ Profiling analysis relative to control. The class given is cell-based.
In experiment [12] the target is Cyclin-dependent kinase 11B (Homo sapiens) (UniProt P21127). The experiment is described as follows: Inhibition of CDK11 (unknown origin) at 10 uM by Ambit Kinomescan binding assay relative to control; values are per cent of control.

Chain of Ribosomal protein S6 kinase alpha-1 (Homo sapiens) (Q15418 whole entry, the tested form may be a part): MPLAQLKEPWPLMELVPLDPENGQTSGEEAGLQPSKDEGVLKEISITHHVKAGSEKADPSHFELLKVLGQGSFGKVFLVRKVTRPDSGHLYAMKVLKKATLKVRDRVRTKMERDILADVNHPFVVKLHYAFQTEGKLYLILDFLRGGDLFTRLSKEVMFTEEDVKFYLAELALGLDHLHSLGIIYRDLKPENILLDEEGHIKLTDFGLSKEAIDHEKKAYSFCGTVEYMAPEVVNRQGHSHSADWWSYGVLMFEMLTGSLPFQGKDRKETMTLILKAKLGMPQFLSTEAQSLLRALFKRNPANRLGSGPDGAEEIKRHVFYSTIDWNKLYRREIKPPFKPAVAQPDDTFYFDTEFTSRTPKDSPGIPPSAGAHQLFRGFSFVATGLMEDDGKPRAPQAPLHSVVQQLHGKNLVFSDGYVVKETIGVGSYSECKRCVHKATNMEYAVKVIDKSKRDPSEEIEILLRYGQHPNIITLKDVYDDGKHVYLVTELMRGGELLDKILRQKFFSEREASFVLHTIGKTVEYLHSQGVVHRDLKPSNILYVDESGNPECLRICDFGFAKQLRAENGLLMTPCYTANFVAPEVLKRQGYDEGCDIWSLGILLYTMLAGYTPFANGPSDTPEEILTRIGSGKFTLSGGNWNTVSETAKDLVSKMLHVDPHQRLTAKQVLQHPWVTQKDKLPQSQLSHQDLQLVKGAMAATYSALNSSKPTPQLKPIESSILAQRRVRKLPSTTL
Chain of Tyrosine-protein kinase receptor UFO (Homo sapiens) (P30530 whole entry): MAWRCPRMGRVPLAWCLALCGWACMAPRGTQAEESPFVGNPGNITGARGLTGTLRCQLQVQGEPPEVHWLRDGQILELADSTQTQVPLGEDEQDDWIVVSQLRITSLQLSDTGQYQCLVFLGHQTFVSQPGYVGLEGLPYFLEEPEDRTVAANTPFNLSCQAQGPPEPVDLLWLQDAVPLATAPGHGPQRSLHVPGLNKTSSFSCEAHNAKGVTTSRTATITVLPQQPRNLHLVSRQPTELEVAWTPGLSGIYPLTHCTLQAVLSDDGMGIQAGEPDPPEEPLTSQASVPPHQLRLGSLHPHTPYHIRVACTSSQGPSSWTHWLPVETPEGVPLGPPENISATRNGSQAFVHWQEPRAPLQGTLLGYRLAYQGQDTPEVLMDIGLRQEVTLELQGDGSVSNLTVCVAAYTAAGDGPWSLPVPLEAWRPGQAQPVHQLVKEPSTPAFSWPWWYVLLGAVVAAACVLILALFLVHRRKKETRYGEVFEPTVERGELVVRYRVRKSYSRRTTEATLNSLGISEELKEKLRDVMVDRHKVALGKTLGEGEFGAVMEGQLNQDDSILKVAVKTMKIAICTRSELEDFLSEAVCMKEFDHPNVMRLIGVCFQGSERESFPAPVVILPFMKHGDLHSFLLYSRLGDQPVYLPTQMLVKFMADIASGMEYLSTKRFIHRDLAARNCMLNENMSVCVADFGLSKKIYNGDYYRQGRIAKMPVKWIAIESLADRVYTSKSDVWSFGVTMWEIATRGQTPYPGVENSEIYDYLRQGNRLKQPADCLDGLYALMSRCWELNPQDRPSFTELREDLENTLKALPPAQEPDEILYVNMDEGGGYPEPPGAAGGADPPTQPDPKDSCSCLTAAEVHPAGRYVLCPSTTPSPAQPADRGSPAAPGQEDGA
Chain of Serine/threonine-protein kinase WNK3 (Homo sapiens) (Q9BYP7 whole entry): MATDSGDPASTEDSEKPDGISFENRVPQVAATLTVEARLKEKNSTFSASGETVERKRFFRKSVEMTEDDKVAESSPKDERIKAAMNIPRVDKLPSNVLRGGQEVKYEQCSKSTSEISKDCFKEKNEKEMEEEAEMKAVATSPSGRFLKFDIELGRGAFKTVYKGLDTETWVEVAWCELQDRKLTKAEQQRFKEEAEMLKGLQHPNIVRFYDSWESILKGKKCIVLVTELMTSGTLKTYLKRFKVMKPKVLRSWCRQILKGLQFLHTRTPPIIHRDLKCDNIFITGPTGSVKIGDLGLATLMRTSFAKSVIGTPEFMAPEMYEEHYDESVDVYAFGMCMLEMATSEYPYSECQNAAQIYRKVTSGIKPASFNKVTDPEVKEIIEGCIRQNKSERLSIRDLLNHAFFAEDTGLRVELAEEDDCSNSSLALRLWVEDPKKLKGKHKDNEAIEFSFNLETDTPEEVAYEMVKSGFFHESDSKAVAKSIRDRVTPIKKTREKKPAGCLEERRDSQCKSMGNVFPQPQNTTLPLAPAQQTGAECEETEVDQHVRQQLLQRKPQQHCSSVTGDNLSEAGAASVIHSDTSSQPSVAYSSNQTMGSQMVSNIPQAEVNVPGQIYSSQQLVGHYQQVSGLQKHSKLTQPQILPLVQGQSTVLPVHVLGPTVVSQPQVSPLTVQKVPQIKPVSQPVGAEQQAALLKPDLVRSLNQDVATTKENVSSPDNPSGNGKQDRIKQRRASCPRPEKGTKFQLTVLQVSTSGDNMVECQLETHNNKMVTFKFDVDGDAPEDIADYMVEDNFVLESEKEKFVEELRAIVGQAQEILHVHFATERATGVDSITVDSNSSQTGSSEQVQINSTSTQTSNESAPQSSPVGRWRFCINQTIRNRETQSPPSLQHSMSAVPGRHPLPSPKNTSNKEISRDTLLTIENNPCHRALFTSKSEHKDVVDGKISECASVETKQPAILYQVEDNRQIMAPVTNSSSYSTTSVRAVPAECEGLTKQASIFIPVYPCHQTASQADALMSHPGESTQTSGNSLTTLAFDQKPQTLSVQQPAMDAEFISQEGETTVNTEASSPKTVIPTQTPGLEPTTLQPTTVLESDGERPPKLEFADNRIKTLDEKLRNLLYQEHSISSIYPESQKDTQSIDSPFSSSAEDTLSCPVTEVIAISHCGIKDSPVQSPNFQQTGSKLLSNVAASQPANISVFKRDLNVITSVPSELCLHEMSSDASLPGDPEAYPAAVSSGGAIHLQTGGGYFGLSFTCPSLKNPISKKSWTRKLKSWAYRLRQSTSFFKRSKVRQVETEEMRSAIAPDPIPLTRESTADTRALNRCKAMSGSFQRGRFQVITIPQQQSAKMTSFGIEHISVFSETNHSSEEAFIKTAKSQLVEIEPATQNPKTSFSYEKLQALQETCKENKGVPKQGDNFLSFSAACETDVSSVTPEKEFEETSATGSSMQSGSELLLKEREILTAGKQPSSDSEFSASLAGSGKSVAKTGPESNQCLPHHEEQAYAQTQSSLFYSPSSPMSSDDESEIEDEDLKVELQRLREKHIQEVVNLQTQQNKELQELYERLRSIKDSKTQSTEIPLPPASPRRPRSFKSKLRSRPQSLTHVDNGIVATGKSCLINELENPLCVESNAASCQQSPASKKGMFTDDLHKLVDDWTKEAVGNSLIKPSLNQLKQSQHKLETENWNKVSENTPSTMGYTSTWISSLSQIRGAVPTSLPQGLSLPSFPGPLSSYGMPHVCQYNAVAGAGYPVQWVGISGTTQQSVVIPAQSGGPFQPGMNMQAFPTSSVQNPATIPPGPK
Chain of Mitogen-activated protein kinase 14 (Q16539 whole entry, the tested form may be a part): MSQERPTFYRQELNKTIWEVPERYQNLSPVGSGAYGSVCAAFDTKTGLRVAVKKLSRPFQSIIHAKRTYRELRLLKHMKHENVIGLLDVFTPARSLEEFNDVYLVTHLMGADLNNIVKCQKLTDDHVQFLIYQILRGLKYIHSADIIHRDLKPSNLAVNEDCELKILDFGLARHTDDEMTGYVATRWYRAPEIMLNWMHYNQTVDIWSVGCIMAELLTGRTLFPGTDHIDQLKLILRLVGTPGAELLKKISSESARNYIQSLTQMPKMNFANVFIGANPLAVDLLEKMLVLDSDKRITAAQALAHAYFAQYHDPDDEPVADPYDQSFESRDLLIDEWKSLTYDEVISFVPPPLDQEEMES

On to `CNc1cc(Oc2cc(C(=O)Nc3cc(N4CCN(C)CC4)cc(C(F)(F)F)c3)ccc2C)ncn1`, for which the inhibition in experiment [1] was -6.9%; in experiment [2] it was 12%.

On to `CCN1CCN(Cc2ccc(NC(=O)c3ccc(C)c(/C=C/c4cnc5[nH]ccc5c4OC)c3)cc2C(F)(F)F)CC1`, for which the inhibition in experiment [3] stood at 55%; in experiment [4], 23.7%; in experiment [5] it was 73.1%; in [6], 4%. For the same compound, in experiment [7], the residual activity is 25%.

As to `CCN1CCN(Cc2ccc(NC(=O)c3ccc(C)c(Oc4ccnc5[nH]ccc45)c3)cc2C(F)(F)F)CC1`, the inhibition amounted to 19% in [8], 1.1% in [9], 2.3% in experiment [10] and 52.4% in experiment [11]. In [12], this compound showed a % of control of 0.1%.
